Assay results collected from several papers.
KDR: Vascular endothelial growth factor receptor 2 (KDR, Homo sapiens, UniProt P35968)
PIK3CB: Phosphatidylinositol 4,5-bisphosphate 3-kinase catalytic subunit beta isoform (PIK3CB, Homo sapiens, UniProt P42338)
PIK3CA: Phosphatidylinositol 4,5-bisphosphate 3-kinase catalytic subunit alpha isoform (PIK3CA, Homo sapiens, UniProt P42336)

| SMILES | target | assay | IC50 |
| --- | --- | --- | --- |
| O=[N+]([O-])c1cc(Br)c(O)c(C=NNc2ccccc2)c1 | KDR | enzyme activity, inhibitor, ATP luminescence | 5400 nM |
| O=C(O)[C@H]1O[C@@H](Oc2cc3oc(-c4ccc(O)cc4)cc(=O)c3c(O)c2O)[C@H](O)[C@@H](O)[C@@H]1O | KDR | enzyme activity, inhibitor, TR-FRET | 8350 nM |
| O=C(O)CC[C@H](NC(=O)N[C@@H](CCCCNC(=O)[C@H](Cc1ccc2ccccc2c1)NC(=O)[C@H]1CC[C@H](CNC(=O)CN2CCN(CC(=O)O)CCN(CC(=O)O)CCN(CC(=O)O)CC2)CC1)C(=O)O)C(=O)O | Glutamate carboxypeptidase 2 (FOLH1, Homo sapiens, UniProt Q04609) | ligand displacement in cells, radioligand | 7.8 nM |
| CCc1ccc(N=C2C(=O)N(Cc3ccccc3)c3ccccc32)cc1 | PIK3CB | enzyme activity, inhibitor, ADP detection | 22.1 nM |
| O=[N+]([O-])c1ccc(O)c(C=NNc2ccc(C(F)(F)F)cc2)c1 | KDR | enzyme activity, inhibitor, ATP luminescence | 20700 nM |
| O=C(CCc1ccc(Cl)cc1)N1C(=O)C(=Nc2ccc(Cl)cc2Br)c2ccccc21 | PIK3CB | enzyme activity, inhibitor, ADP detection | 810 nM |
| COc1ccc(-c2cc(=O)c3ccc(Nc4ncc5cc(C(=O)N(C)C)n(C6CCCC6)c5n4)cc3o2)cc1 | PIK3CA | enzyme activity, inhibitor, radiometric | > 10000 nM |
| O=C1C(=Nc2ccccc2I)c2ccccc2N1Cc1ccc(Br)cc1 | PIK3CB | enzyme activity, inhibitor, ADP detection | 435 nM |
| O=[N+]([O-])c1cc(I)c(O)c(C=NNc2ccc(Cl)cc2)c1 | KDR | enzyme activity, inhibitor, ATP luminescence | 7830 nM |
| CN(C)C(=O)c1cc2cnc(Nc3ccc(-c4ccc5c(=O)cc(N6CCOCC6)oc5c4)cc3)nc2n1C1CCCC1 | PIK3CA | enzyme activity, inhibitor, radiometric | 5780 nM |
| C[C@@H]1O[C@@H](O[C@H]2[C@H](Oc3cc(O)c4c(=O)cc(-c5ccc(O)cc5)oc4c3)O[C@H](CO)[C@@H](O)[C@@H]2O)[C@H](O)[C@H](O)[C@H]1O | KDR | enzyme activity, inhibitor, TR-FRET | > 40000 nM |
| Cc1c(N2CCOCC2)oc2c(-c3ccc(Nc4ncc5cc(C(=O)N(C)C)n(C6CCCC6)c5n4)cc3F)cccc2c1=O | PIK3CA | enzyme activity, inhibitor, radiometric | > 10000 nM |
| O=C(Nc1nnc(-c2ccc3c(c2)OCCO3)o1)c1ccc(C(=O)c2ccccc2)cc1 | PIK3CA | enzyme activity, inhibitor, ADP detection | 470 nM |
| Cc1ccc(CN2C(=O)C(=Nc3cccc(Cl)c3)c3ccccc32)cc1 | PIK3CA | enzyme activity, inhibitor, ADP detection | 27.6 nM |
| CN(C)C(=O)c1cc2cnc(Nc3ccc(-c4cccc5c(=O)cc(N6CCNCC6)oc45)cc3)nc2n1C1CCCC1 | PIK3CA | enzyme activity, inhibitor, radiometric | > 10000 nM |
| CCc1ccc(N=C2C(=O)Nc3ccccc32)cc1 | PIK3CB | enzyme activity, inhibitor, ADP detection | 270 nM |
| COc1ccc(-c2oc3cc(Nc4ncc5cc(C(=O)N(C)C)n(C6CCCC6)c5n4)ccc3c(=O)c2F)cc1 | PIK3CA | enzyme activity, inhibitor, radiometric | > 10000 nM |
| O=C1C(=Nc2ccc(Cl)cc2Br)c2ccccc2N1Cc1ccc(Br)cc1 | PIK3CB | enzyme activity, inhibitor, ADP detection | 34.4 nM |
| CN(C)C(=O)c1cc2cnc(Nc3cncc(-c4cccc5c(=O)cc(N6CCOCC6)oc45)c3)nc2n1C1CCCC1 | PIK3CA | enzyme activity, inhibitor, radiometric | > 10000 nM |
| CNC(=O)[C@H](Cc1c[nH]c2ccccc12)NC(=O)[C@@H](CC(=O)NO)CC(C)C | Macrophage metalloelastase (MMP12, Homo sapiens, UniProt P39900) | enzyme activity, inhibitor | 0.328 nM |
| CN(C)C(=O)c1cc2cnc(Nc3cc(C(F)(F)F)c(-c4ccc5c(=O)cc(N6CCOCC6)oc5c4)cn3)nc2n1C1CCCC1 | PIK3CA | enzyme activity, inhibitor, radiometric | > 10000 nM |
| O=[N+]([O-])c1cc(I)c(O)c(C=NNc2ccc(C(F)(F)F)cc2)c1 | KDR | enzyme activity, inhibitor, ATP luminescence | 4440 nM |
| CC(=O)OC[C@H]1O[C@@H]([S-])[C@H](OC(C)=O)[C@@H](OC(C)=O)[C@@H]1OC(C)=O.CCP(CC)CC.[Au+] | Thioredoxin reductase 1, cytoplasmic (TXNRD1, Homo sapiens, UniProt Q16881) | enzyme activity, inhibitor, absorbance | 397 nM |
| Cc1cccc(N=C2C(=O)N(Cc3cccc(Cl)c3)c3ccccc32)c1 | PIK3CB | enzyme activity, inhibitor, ADP detection | 33.9 nM |
| O=[N+]([O-])c1cc(Br)c(O)c(C=NNc2ccc(Br)cc2)c1 | KDR | enzyme activity, inhibitor, ATP luminescence | 7070 nM |
| O=C1C(=Nc2ccc(Cl)cc2)c2ccccc2N1Cc1cccc(Cl)c1 | PIK3CA | enzyme activity, inhibitor, ADP detection | 322 nM |
| CN(C)C(=O)c1cc2cnc(Nc3ccc(-c4cccc5c(=O)cc(N6CCOCC6)oc45)cn3)nc2n1C1CCCC1 | PIK3CA | enzyme activity, inhibitor, radiometric | > 10000 nM |
